Reference: ChEMBL document CHEMBL4732030, “Aloe-emodin derived azoles as a new structural type of potential antibacterial agents: design, synthesis, and evaluation of the action on membrane, DNA, and MRSA DNA isomerase” (RSC Med Chem, 2021)
Values after ≈ are worked out from the molar mass of the structure shown.

How the values were obtained:
Type in all cases: functional
Acinetobacter baumannii = assay: Antibacterial activity against Acinetobacter baumannii assessed as inhibition of bacterial growth after 24 hrs by microbroth dilution method
In short: (§1)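 Bacterial inoculum set to 1×10^5 CFU with sterile saline. Test agents and reference drugs, from DMSO stocks, diluted in Mueller-Hinton broth to 512, 256, 128, 64, 32, 16, 8, 4, 2, 1 and 0.5 µg/mL. Inoculated dilutions incubated 37 °C for 24 h.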

Pseudomonas aeruginosa [1] = assay: Antibacterial activity against Pseudomonas aeruginosa assessed as inhibition of bacterial growth after 24 hrs by microbroth dilution method; in short: as §1
Pseudomonas aeruginosa [2] = assay: Antibacterial activity against Pseudomonas aeruginosa ATCC 27853 assessed as inhibition of bacterial growth after 24 hrs by microbroth dilution method; in short: as §1
Staphylococcus aureus [3] = assay: Antibacterial activity against Staphylococcus aureus ATCC 25923 assessed as inhibition of bacterial growth after 24 hrs by microbroth dilution method; in short: as §1
Staphylococcus aureus [4] = assay: Antibacterial activity against Staphylococcus aureus ATCC 29213 assessed as inhibition of bacterial growth after 24 hrs by microbroth dilution method
In short: (§2)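 Inoculum adjusted in sterile saline to 1×10^5 CFU. Compounds dissolved in DMSO as stock, then diluted in Mueller-Hinton broth as a two-fold series from 512 to 0.5 µg/mL (11 levels). Inoculated dilutions incubated at 37 °C for 24 h, and the MIC recorded.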

Staphylococcus aureus [5] = assay: Antibacterial activity against Staphylococcus aureus assessed as inhibition of bacterial growth after 24 hrs by microbroth dilution method; in short: as §1
Klebsiella pneumoniae = assay: Antibacterial activity against Klebsiella pneumoniae assessed as inhibition of bacterial growth after 24 hrs by microbroth dilution method; in short: as §1
Escherichia coli [6] = assay: Antibacterial activity against Escherichia coli ATCC 25922 assessed as inhibition of bacterial growth after 24 hrs by microbroth dilution method; in short: as §1
Escherichia coli [7] = assay: Antibacterial activity against Escherichia coli assessed as inhibition of bacterial growth after 24 hrs by microbroth dilution method; in short: as §1
Staphylococcus aureus [8] = assay: Antibacterial activity against methicillin resistant Staphylococcus aureus assessed as inhibition of bacterial growth after 24 hrs by microbroth dilution method; in short: as §2
Enterococcus faecalis = assay: Antibacterial activity against Enterococcus faecalis assessed as inhibition of bacterial growth after 24 hrs by microbroth dilution method; in short: as §1

Row | SMILES | MIC (Acinetobacter baumannii) [µg/mL] | MIC (Pseudomonas aeruginosa [1]) [µg/mL] | MIC (Pseudomonas aeruginosa [2]) [µg/mL] | MIC (Staphylococcus aureus [3]) [µg/mL] | MIC (Staphylococcus aureus [4]) [µg/mL] | MIC (Staphylococcus aureus [5]) [µg/mL] | MIC (Klebsiella pneumoniae) [µg/mL] | MIC (Escherichia coli [6]) [µg/mL] | MIC (Escherichia coli [7]) [µg/mL] | MIC (Staphylococcus aureus [8]) [µg/mL] | MIC (Enterococcus faecalis) [µg/mL]
1 | O=C1c2cccc(O)c2C(=O)c2c(O)cc(Cn3cnc4ccccc43)cc21 | 32 (≈ 86.4 µM) | 64 (≈ 173 µM) | 32 (≈ 86.4 µM) | 8 (≈ 21.6 µM) | 32 (≈ 86.4 µM) | 32 (≈ 86.4 µM) | 64 (≈ 173 µM) | 16 (≈ 43.2 µM) | 32 (≈ 86.4 µM) | 32 (≈ 86.4 µM) | 16 (≈ 43.2 µM)
2 | CCc1nc2ccccc2n1Cc1cc(O)c2c(c1)C(=O)c1cccc(O)c1C2=O | 64 (≈ 161 µM) | 64 (≈ 161 µM) | 64 (≈ 161 µM) | 128 (≈ 321 µM) | 64 (≈ 161 µM) | 64 (≈ 161 µM) | 64 (≈ 161 µM) | 32 (≈ 80.3 µM) | 64 (≈ 161 µM) | 64 (≈ 161 µM) | 16 (≈ 40.2 µM)
3 | O=C1c2cccc(O)c2C(=O)c2c(O)cc(Cn3c4ccccc4c4ccccc43)cc21 | 64 (≈ 153 µM) | 64 (≈ 153 µM) | 64 (≈ 153 µM) | 16 (≈ 38.1 µM) | 32 (≈ 76.3 µM) | 8 (≈ 19.1 µM) | 128 (≈ 305 µM) | 64 (≈ 153 µM) | 128 (≈ 305 µM) | 32 (≈ 76.3 µM) | 128 (≈ 305 µM)
4 | O=C1c2cccc(O)c2C(=O)c2c(O)cc(CSc3nnc[nH]3)cc21 | 64 (≈ 181 µM) | 32 (≈ 90.6 µM) | 64 (≈ 181 µM) | 16 (≈ 45.3 µM) | 16 (≈ 45.3 µM) | 16 (≈ 45.3 µM) | 64 (≈ 181 µM) | 64 (≈ 181 µM) | 128 (≈ 362 µM) | 64 (≈ 181 µM) | 128 (≈ 362 µM)
5 | O=C1c2cccc(O)c2C(=O)c2c(O)cc(CCl)cc21 | 64 (≈ 222 µM) | 64 (≈ 222 µM) | 32 (≈ 111 µM) | 64 (≈ 222 µM) | 128 (≈ 443 µM) | 64 (≈ 222 µM) | 32 (≈ 111 µM) | 32 (≈ 111 µM) | 128 (≈ 443 µM) | 32 (≈ 111 µM) | 256 (≈ 887 µM)
6 | O=C1c2cccc(O)c2C(=O)c2c(O)cc(Cn3ccnc3[N+](=O)[O-])cc21 | 64 (≈ 175 µM) | 64 (≈ 175 µM) | 64 (≈ 175 µM) | 32 (≈ 87.6 µM) | 32 (≈ 87.6 µM) | 32 (≈ 87.6 µM) | 64 (≈ 175 µM) | 32 (≈ 87.6 µM) | 64 (≈ 175 µM) | 32 (≈ 87.6 µM) | 32 (≈ 87.6 µM)
7 | Cc1nnnn1Cc1cc(O)c2c(c1)C(=O)c1cccc(O)c1C2=O | 32 (≈ 95.2 µM) | 128 (≈ 381 µM) | 32 (≈ 95.2 µM) | 64 (≈ 190 µM) | 64 (≈ 190 µM) | 16 (≈ 47.6 µM) | 64 (≈ 190 µM) | 64 (≈ 190 µM) | 64 (≈ 190 µM) | 32 (≈ 95.2 µM) | 16 (≈ 47.6 µM)
8 | O=C1c2cccc(O)c2C(=O)c2c(O)cc(CSc3nc4ccccc4[nH]3)cc21 | 16 (≈ 39.8 µM) | 128 (≈ 318 µM) | 64 (≈ 159 µM) | 128 (≈ 318 µM) | 16 (≈ 39.8 µM) | 4 (≈ 9.94 µM) | 64 (≈ 159 µM) | 128 (≈ 318 µM) | 64 (≈ 159 µM) | 32 (≈ 79.5 µM) | 32 (≈ 79.5 µM)
9 | O=C1c2cccc(O)c2C(=O)c2c(O)cc(Cn3cncn3)cc21 | 32 (≈ 99.6 µM) | 32 (≈ 99.6 µM) | 32 (≈ 99.6 µM) | 16 (≈ 49.8 µM) | 32 (≈ 99.6 µM) | 8 (≈ 24.9 µM) | 64 (≈ 199 µM) | 64 (≈ 199 µM) | 64 (≈ 199 µM) | 32 (≈ 99.6 µM) | 128 (≈ 398 µM)
10 | Cn1ccnc1SCc1cc(O)c2c(c1)C(=O)c1cccc(O)c1C2=O | 32 (≈ 87.3 µM) | 128 (≈ 349 µM) | 64 (≈ 175 µM) | 256 (≈ 699 µM) | 128 (≈ 349 µM) | 128 (≈ 349 µM) | 128 (≈ 349 µM) | 128 (≈ 349 µM) | 128 (≈ 349 µM) | 128 (≈ 349 µM) | 128 (≈ 349 µM)
11 | O=C1c2cccc(O)c2C(=O)c2c(O)cc(Cn3cnc([N+](=O)[O-])c3)cc21 | 32 (≈ 87.6 µM) | 64 (≈ 175 µM) | 32 (≈ 87.6 µM) | 16 (≈ 43.8 µM) | 16 (≈ 43.8 µM) | 16 (≈ 43.8 µM) | 128 (≈ 350 µM) | 32 (≈ 87.6 µM) | 64 (≈ 175 µM) | 64 (≈ 175 µM) | 128 (≈ 350 µM)
12 | O=C1c2cccc(O)c2C(=O)c2c(O)cc(Cn3cnc4cc([N+](=O)[O-])ccc43)cc21 | 32 (≈ 77 µM) | 32 (≈ 77 µM) | 32 (≈ 77 µM) | 64 (≈ 154 µM) | 32 (≈ 77 µM) | 32 (≈ 77 µM) | 64 (≈ 154 µM) | 32 (≈ 77 µM) | 64 (≈ 154 µM) | 64 (≈ 154 µM) | 16 (≈ 38.5 µM)
13 | CCn1cc(C(=O)O)c(=O)c2cc(F)c(N3CCNCC3)cc21 [NORFLOXACIN] | 0.5 (≈ 1.57 µM) | 8 (≈ 25.1 µM) | 2 (≈ 6.26 µM) | 1 (≈ 3.13 µM) | 1 (≈ 3.13 µM) | 8 (≈ 25.1 µM) | 4 (≈ 12.5 µM) | 8 (≈ 25.1 µM) | 16 (≈ 50.1 µM) | 8 (≈ 25.1 µM) | 32 (≈ 100 µM)
14 | O=C1c2cccc(O)c2C(=O)c2c(O)cc(Cn3nnc4ccccc43)cc21 | 16 (≈ 43.1 µM) | 128 (≈ 345 µM) | 64 (≈ 172 µM) | 256 (≈ 689 µM) | 32 (≈ 86.2 µM) | 128 (≈ 345 µM) | 128 (≈ 345 µM) | 32 (≈ 86.2 µM) | 128 (≈ 345 µM) | 32 (≈ 86.2 µM) | 32 (≈ 86.2 µM)
15 | Cc1ccc2c(c1)ncn2Cc1cc(O)c2c(c1)C(=O)c1cccc(O)c1C2=O | 64 (≈ 166 µM) | 32 (≈ 83.2 µM) | 64 (≈ 166 µM) | 32 (≈ 83.2 µM) | 32 (≈ 83.2 µM) | 32 (≈ 83.2 µM) | 64 (≈ 166 µM) | 32 (≈ 83.2 µM) | 64 (≈ 166 µM) | 64 (≈ 166 µM) | 32 (≈ 83.2 µM)
